From ChEMBL document CHEMBL4038284, “Synthesis of novel quinoline-based 4,5-dihydro-1H-pyrazoles as potential anticancer, antifungal, antibacterial and antiprotozoal agents” (Eur J Med Chem, 2017)

Legend:
Format in all cases: functional
[1] = test system: MOLT-4; test: Growth inhibition of human MOLT4 cells incubated for 48 hrs by sulforhodamine B assay; conditions: MOLT-4, 48 h
Outline: (§1)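 NCI 60-line screen. Cells in RPMI-1640 with 5% FBS and 2 mM L-glutamine, preincubated 24 h, then time-zero plates TCA-fixed. Compounds from DMSO stocks given at five final concentrations (100, 10, 1.0, 0.1, 0.01 µM) for 48 h at 37 °C, 5% CO2. Cells fixed with 10% TCA, SRB-stained, read at 515 nm. GI50 is the concentration giving 50% lower net protein increase versus control.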

[2] = test system: U-251; test: Growth inhibition of human U251 cells incubated for 48 hrs by sulforhodamine B assay; conditions: U-251, 48 h
Outline: (§2)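 NCI-60 panel cells grown in RPMI-1640 with 5% FBS and 2 mM L-glutamine, preincubated 24 h at 37 °C/5% CO2. Time-zero plates were TCA-fixed at compound addition. DMSO stocks were diluted in medium and tested at five final concentrations (100, 10, 1.0, 0.1, 0.01 µM) for 48 h. Cells were TCA-fixed, stained with SRB and read at 515 nm. GI50 = 50% lower net protein increase versus control.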

[3] = test system: IGROV-1; test: Growth inhibition of human IGROV1 cells incubated for 48 hrs by sulforhodamine B assay; conditions: IGROV-1, 48 h; outline: as §1
[4] = test system: MDA-MB-435; test: Growth inhibition of human MDA-MB-435 cells incubated for 48 hrs by sulforhodamine B assay; conditions: MDA-MB-435, 48 h
Outline: (§3)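 Five-dose NCI SRB assay at 100, 10, 1.0, 0.1 and 0.01 μM for 48 h at 37 °C, 5% CO2. Medium was RPMI-1640 with 5% FBS and 2 mM glutamine. Time-zero plates were TCA-fixed at compound addition, A515 read after SRB staining. GI50 was solved from [(Ti−Tz)/(C−Tz)]×100 = 50. Values beyond the tested range are given as > or <.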

[5] = test system: EKVX; test: Growth inhibition of human EKVX cells incubated for 48 hrs by sulforhodamine B assay
Outline: (§4)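 NCI five-dose SRB assay (100, 10, 1.0, 0.1, 0.01 µM) with 48 h exposure in RPMI-1640 with 5% FBS and 2 mM L-glutamine. Cells fixed with TCA and stained with SRB, read at 515 nm. GI50 is the concentration where [(Ti−Tz)/(C−Tz)]×100 = 50.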

[6] = test system: COLO 205; test: Growth inhibition of human COLO205 cells incubated for 48 hrs by sulforhodamine B assay; conditions: COLO 205, 48 h; outline: as §4
[7] = test system: NCI-H226; test: Growth inhibition of human NCI-H226 cells incubated for 48 hrs by sulforhodamine B assay; conditions: NCI-H226, 48 h; outline: as §1
[8] = test system: NCI/ADR-RES; test: Growth inhibition of human NCI/ADR-RES cells incubated for 48 hrs by sulforhodamine B assay; outline: as §1
[9] = test system: UO-31; test: Growth inhibition of human UO31 cells incubated for 48 hrs by sulforhodamine B assay; conditions: UO-31, 48 h; outline: as §2
[10] = test system: BT-549; test: Growth inhibition of human BT549 cells incubated for 48 hrs by sulforhodamine B assay; conditions: BT-549, 48 h; outline: as §4
[11] = test system: HCT-116; test: Growth inhibition of human HCT116 cells incubated for 48 hrs by sulforhodamine B assay; conditions: HCT-116, 48 h; outline: as §4
[12] = test system: OVCAR-4; test: Growth inhibition of human OVCAR4 cells incubated for 48 hrs by sulforhodamine B assay; conditions: OVCAR-4, 48 h; outline: as §3
[13] = test system: A498; test: Growth inhibition of human A498 cells incubated for 48 hrs by sulforhodamine B assay; conditions: A498, 48 h; outline: as §1
[14] = test system: HCT-15; test: Growth inhibition of human HCT15 cells incubated for 48 hrs by sulforhodamine B assay; conditions: HCT-15, 48 h; outline: as §1
[15] = test system: SNB-19; test: Growth inhibition of human SNB19 cells incubated for 48 hrs by sulforhodamine B assay; conditions: SNB-19, 48 h; outline: as §2
[16] = test system: OVCAR-8; test: Growth inhibition of human OVCAR8 cells incubated for 48 hrs by sulforhodamine B assay; conditions: OVCAR-8, 48 h; outline: as §3
[17] = test system: SK-MEL-28; test: Growth inhibition of human SK-MEL-28 cells incubated for 48 hrs by sulforhodamine B assay; conditions: SK-MEL-28, 48 h; outline: as §2
[18] = test system: DU-145; test: Growth inhibition of human DU145 cells incubated for 48 hrs by sulforhodamine B assay; conditions: DU-145, 48 h; outline: as §4
[19] = test system: MCF7; test: Growth inhibition of human MCF7 cells incubated for 48 hrs by sulforhodamine B assay; conditions: MCF7, 48 h; outline: as §1
[20] = test system: NCI-H23; test: Growth inhibition of human NCI-H23 cells incubated for 48 hrs by sulforhodamine B assay; conditions: NCI-H23, 48 h; outline: as §3
[21] = test system: HT-29; test: Growth inhibition of human HT-29 cells incubated for 48 hrs by sulforhodamine B assay; conditions: HT-29, 48 h; outline: as §3
[22] = test system: SK-OV-3; test: Growth inhibition of human SKOV3 cells incubated for 48 hrs by sulforhodamine B assay; conditions: SK-OV-3, 48 h; outline: as §1
[23] = test system: RPMI-8226; test: Growth inhibition of human RPMI8226 cells incubated for 48 hrs by sulforhodamine B assay; conditions: RPMI-8226, 48 h; outline: as §1
[24] = test system: Malme-3M; test: Growth inhibition of human MALME-3M cells incubated for 48 hrs by sulforhodamine B assay; outline: as §3
[25] = test system: M14; test: Growth inhibition of human M14 cells incubated for 48 hrs by sulforhodamine B assay; conditions: M14, 48 h; outline: as §3
[26] = test system: TK-10; test: Growth inhibition of human TK10 cells incubated for 48 hrs by sulforhodamine B assay; conditions: TK-10, 48 h; outline: as §1
[27] = test system: UACC-62; test: Growth inhibition of human UACC62 cells incubated for 48 hrs by sulforhodamine B assay; conditions: UACC-62, 48 h; outline: as §1
[28] = test system: SN12C; test: Growth inhibition of human SN12C cells incubated for 48 hrs by sulforhodamine B assay; outline: as §2
[29] = test system: HOP-92; test: Growth inhibition of human HOP92 cells incubated for 48 hrs by sulforhodamine B assay; conditions: HOP-92, 48 h; outline: as §3
[30] = test system: SW-620; test: Growth inhibition of human SW620 cells incubated for 48 hrs by sulforhodamine B assay; conditions: SW-620, 48 h; outline: as §2
[31] = test system: SF-295; test: Growth inhibition of human SF295 cells incubated for 48 hrs by sulforhodamine B assay; conditions: SF-295, 48 h; outline: as §3
[32] = read-out: LC50 (the source's name)

With COc1ccc(C(=O)/C=C/c2cccc(Nc3ccnc4cc(Cl)ccc34)c2)cc1 the GI50 [1] was 2900 nM, the CC50 [1, 32] was over 100000 nM and the GI50 [2] was 1730 nM. It also gave a CC50 [2, 32] of 23700 nM, a GI50 [3] of 1440 nM and a CC50 [3, 32] of over 100000 nM. It also gave a GI50 [4] of 2130 nM, a CC50 [4, 32] of over 100000 nM and a GI50 [5] of 1750 nM. The LC50 [5] was over 100000 nM, the GI50 [6] was 3850 nM and the CC50 [6, 32] was over 100000 nM. The GI50 [7] was 1780 nM, the CC50 [7, 32] was over 100000 nM and the GI50 [8] was 1160 nM. It also gave a CC50 [8, 32] of over 100000 nM, a GI50 [9] of 1030 nM and a GI50 [10] of 1870 nM. For the same compound, the CC50 [10, 32] was over 100000 nM, the GI50 [11] was 840 nM and the LC50 (concentration killing 50% of cells) [11] was over 100000 nM. It also gave a GI50 [12] of 1000 nM, a GI50 [13] of 3000 nM and a CC50 [13, 32] of over 100000 nM. It also gave a GI50 [14] of 2040 nM, a CC50 [14, 32] of over 100000 nM and a GI50 [15] of 2260 nM. For the same compound, the CC50 [15, 32] was over 100000 nM, the GI50 [16] was 2260 nM and the LC50 (concentration causing 50% net cell kill) [16] was over 100000 nM. The GI50 [17] was 1870 nM, the CC50 [17, 32] was over 100000 nM and the GI50 [18] was 2450 nM. For the same compound, the CC50 [18, 32] was over 100000 nM, the GI50 [19] was 1820 nM and the CC50 [19, 32] was over 100000 nM. For the same compound, the GI50 [20] was 1490 nM, the CC50 [20, 32] was over 100000 nM and the GI50 [21] was 1640 nM. The LC50 [21] was over 100000 nM, the GI50 [22] was 2220 nM and the CC50 [22, 32] was over 100000 nM. The GI50 [23] was 570 nM, the CC50 [23, 32] was over 100000 nM and the GI50 [24] was 1790 nM. It also gave a CC50 [24, 32] of over 100000 nM, a GI50 [25] of 1600 nM and a CC50 [25, 32] of over 100000 nM. The GI50 [26] was 1640 nM, the CC50 [26, 32] was over 100000 nM and the GI50 [27] was 1190 nM. For the same compound, the CC50 [27, 32] was over 100000 nM, the GI50 [28] was 1300 nM and the CC50 [28, 32] was over 100000 nM. It also gave a GI50 [29] of 1090 nM, an LC50 (concentration giving 50% net cell kill) [29] of over 100000 nM and a GI50 [30] of 1980 nM. It also gave a CC50 [30, 32] of over 100000 nM, a GI50 [31] of 690 nM and a CC50 [31, 32] of over 100000 nM.
